Published values pooled from the literature.
Lines come from different studies, so protocols differ.
Organism: Staphylococcus aureus
Observed: microbial growth

SMILES	assay	test system	setting	MIC
CCCCCCCC(=O)Oc1c(C)c(O)c(C(=O)/C=C/c2ccccc2)c(OC)c1C	broth dilution	ATCC25923		> 5000 µg/mL
CC(=O)NC[C@H]1CN(c2ccc(N3CCOCC3)c(F)c2)C(=O)O1	broth dilution	MRSA NRS123 USA400	drug-resistant strain	2 µg/mL
Fc1ccc(-c2nc3ccccc3[nH]2)cc1	broth dilution	ATCC29213 MSSA		256 µg/mL
C/C=C(\C)c1cc(OC(=O)c2c(O)c(C)c(O)c(Cl)c2/C(C)=C/C)c(C)c(O)c1C(=O)O	broth dilution	745524		32 µg/mL
Cc1cc(C)n(C(=O)c2ccc(-n3c(C)ccc3C)cc2)n1	broth dilution	ATCC11632	18 h	125 µg/mL
COc1ccc2c(c1)CCc1c(C(=O)NCCc3nc4cc(C)ccc4[nH]3)n[nH]c1-2				> 128 µg/mL
Cc1cc(/C=C2\Sc3ccccc3N2CCCN2CCCCC2)c2ccccc2[n+]1C.[I-]	broth dilution	ATCCBAA44		8 µg/mL
O=C1NC(=S)N/C1=C\c1c2ccccc2c(-c2ccc(N(c3ccccc3)c3ccccc3)cc2)c2ccccc12	broth dilution	ATCC6538		> 1000 µg/mL
Clc1ccc(NCc2ccc(Oc3ccccn3)cc2)cc1				> 3.1 µg/mL
COc1c(C)c(O)c(C)c(O)c1C(=O)/C=C/c1ccccc1	broth dilution	ATCC25923		2500 µg/mL
CC(C)Oc1c(N)ccc(C(=O)Nc2ccc(C(=O)N[C@@H](CC(N)=O)C(=O)Nc3ccc(C(=O)Nc4ccc(C(=O)Nc5ccc(C(=O)O)cc5)c(O)c4OC(C)C)cc3)cc2)c1O		ATCC29213		> 64 µg/mL
CN(C)[C@@H]1C(O)=C(C(N)=O)C(=O)[C@@]2(O)C(O)=C3C(=O)c4c(O)cccc4[C@@](C)(O)[C@H]3C[C@@H]12		ATCC43300		2 µg/mL
CC[C@H]1OC(=O)[C@H](C)[C@@H](O[C@H]2C[C@@](C)(OC)[C@@H](O)[C@H](C)O2)[C@H](C)[C@@H](O[C@@H]2O[C@H](C)C[C@H](N(C)C)[C@H]2O)[C@](C)(O)C[C@@H](C)C(=O)[C@H](C)[C@@H](O)[C@]1(C)O		147	clinical isolate	37.5 µM
O=S(=O)(NCCNC/C=C/c1ccc(Br)cc1)c1cccc2cnccc12		NCTC8325		> 30 µM
O=C1NC(=S)N/C1=C\c1ccc(-c2ccc(N(c3ccccc3)c3ccccc3)cc2)c2ccccc12	broth dilution	ATCC6538		> 1000 µg/mL
Cc1ccccc1NCc1ccc(Oc2ccccn2)cc1				1.6 µg/mL
CN[C@H](CC(C)C)C(=O)N[C@H]1C(=O)N[C@@H](CC(N)=O)C(=O)N[C@H]2C(=O)N[C@H]3C(=O)N[C@H](C(=O)N[C@H](C(=O)O)c4cc(O)cc(O)c4-c4cc3ccc4O)[C@H](O)c3ccc(c(Cl)c3)Oc3cc2cc(c3O[C@@H]2O[C@H](CO)[C@@H](O)[C@H](O)[C@H]2O[C@H]2C[C@](C)(N)[C@H](O)[C@H](C)O2)Oc2ccc(cc2Cl)[C@H]1O	broth dilution	745524		1 µg/mL
C=CC1(C)CC(OC(=O)CSCCCCCN(C)C)C2(C)C(C)CCC3(CCC(=O)C32)C(C)C1O (stereo not shown)				0.5 µg/mL
CCN(CC)CCNC(=O)c1c(C)[nH]c(/C=C2\C(=O)Nc3ccc(F)cc32)c1C		NCTC8325		> 30 µM
CCOc1ccc(-c2nc3cc(-c4nc5cc(N6CCN(C)CC6)ccc5[nH]4)ccc3[nH]2)cc1	broth dilution	29213	24 h	2 to 4 µg/mL

SMILES	assay	test system	setting	MIC
CC(C)Oc1c(NC(=O)c2ccc(NC(=O)[C@H](CC(N)=O)NC(=O)c3cccc(-c4cccc(C#N)c4)c3)cc2)ccc(C(=O)Nc2ccc(C(=O)O)cc2)c1O		ATCC29213		> 64 µg/mL
COc1ccc(-c2nc3ccc(C)cc3[nH]2)cc1OC	broth dilution	ATCC29213 MSSA		128 µg/mL
C/C=C(\C)c1cc(OC(=O)c2c(C)c(Cl)c(O)c(Cl)c2O)c(C)c(O)c1C(=O)O	broth dilution	16339		> 64 µg/mL
O=C(COC(=O)c1n[nH]c2ccccc12)Nc1ccc(N2CCCCC2)cc1				> 128 µg/mL
CC(C)Oc1c(NC(=O)c2ccc(NC(=O)[C@H](CC(N)=O)NC(=O)c3ccc(NC(=O)c4ccc(S(C)(=O)=O)cc4)cc3)cc2)ccc(C(=O)Nc2ccc(C(=O)O)cc2)c1O		ATCC29213		> 64 µg/mL
O=C(CCCCCCCCCC[P+](c1ccccc1)(c1ccccc1)c1ccccc1)Nc1ccc(O)c(O)c1.[Br-]	broth dilution	ATCC43300 MRSA	18 h	16 µg/mL
CO[C@H]1C[C@@H]2CC[C@@H](C)[C@@](O)(O2)C(=O)C(=O)N2CCCC[C@H]2C(=O)O[C@H]([C@H](C)C[C@@H]2CC[C@@H](OCCO)[C@H](OC)C2)CC(=O)[C@H](C)/C=C(\C)[C@@H](O)[C@@H](OC)C(=O)[C@H](C)C[C@H](C)/C=C/C=C/C=C/1C		NCTC8325		> 30 µM
C/C=C(\C)c1cc(O)c(C)c(OC(=O)c2c(C)cc(O)c(Cl)c2O)c1		MRSA		8 µg/mL
CCCCCCC#Cc1cncc(-c2nnc(SCc3ccc(Cl)cc3)n2C)c1		MRSA	drug-resistant strain	≥ 20 µg/mL
C[C@@H](O)[C@H]1C(=O)N2C(C(=O)O)=C(SCCN=CN)C[C@H]12	broth dilution	KCTC1621	16 h	8 µM
Cc1ccc2nc(-c3c4ccccc4cc4ccccc34)[nH]c2c1	broth dilution	ATCC29213 MSSA		64 µg/mL
CC1(C)S[C@@H]2[C@H](NC(=O)COc3ccccc3)C(=O)N2[C@H]1C(=O)O	broth dilution	ATCC25923	18 h	2 µg/mL
COC(=O)c1cc(Sc2ccc(NC(=O)Nc3ccc(Cl)c(C(F)(F)F)c3)cc2)ccn1		NCTC8325	24 h	3 µM
O=C(CCCCCCCC[P+](c1ccccc1)(c1ccccc1)c1ccccc1)Nc1cc(O)c(O)c(O)c1.[Br-]	broth dilution	ATCC43300 MRSA	18 h	16 µg/mL
Cc1cc(=O)[nH]n1C(=O)c1ccc(-n2c(C)ccc2C)cc1	broth dilution	ATCC11632	18 h	125 µg/mL
COc1ccc(-c2nc3ccc(C)cc3[nH]2)cc1O	broth dilution	ATCC29213 MSSA		64 µg/mL
CC1(C)S[C@@H]2[C@H](NC(=O)[C@H](N)c3ccccc3)C(=O)N2[C@H]1C(=O)O	broth dilution	6917		64 µg/mL
CC1=NN(CNc2ccc(O)cc2)C(=O)C1=NNn1c(-c2ccccc2)nc2ccccc2c1=O	broth dilution		24 h	53.5 µM
O=C(O)CN1C(=O)/C(=C/c2c3ccccc3c(-c3ccc(N(c4ccccc4)c4ccccc4)cc3)c3ccccc23)SC1=S	broth dilution	ATCC43300		> 1000 µg/mL
COc1cccc(-c2nc3ccc(C)cc3[nH]2)c1	broth dilution	ATCC29213 MSSA		128 µg/mL

SMILES	assay	test system	setting	MIC
O=C(Nc1ccc(Nc2ccccc2)cc1)Nc1ccc(Cl)c(C(F)(F)F)c1		NCTC8325	24 h	3 µM
O=C1NC(=S)N/C1=C\c1ccc(-c2ccc(N(c3ccccc3)c3ccccc3)cc2)cc1	broth dilution	ATCC43300		> 1000 µg/mL
CC(C)Oc1c(NC(=O)c2ccc(NC(=O)[C@H](CC(N)=O)NC(=O)c3ccc(NC(=O)c4ccc([N+](=O)[O-])c(OC(C)C)c4O)cc3)cc2)ccc(C(=O)Nc2ccc(C(=O)O)cc2)c1O		ATCC29213		> 64 µg/mL
CSc1ccc(/C=C/c2cc(/C=C3\Sc4ccccc4N3CCCN3CCCC3)c3ccccc3[n+]2C)cc1.[I-]	broth dilution	ATCCBAA44		32 µg/mL
COc1ccc(-c2nc3ccccc3n2Cc2ccccc2)cc1OC	broth dilution	ATCC29213 MSSA		4 µg/mL
O=C1NC(=S)S/C1=C\c1ccc(-c2ccc(N(c3ccccc3)c3ccccc3)cc2)cc1	broth dilution	ATCC43300		250 µg/mL
CNC(=O)c1cc(Oc2ccc(NC(=O)Nc3ccc(C)cc3)cc2)ccn1		NCTC8325		> 100 µM
O=C1NC(=O)C(Cc2ccc(O)cc2)S1 (stereo not shown)				> 128 µg/mL
COc1cccc(OC)c1C(=O)N[C@@H]1C(=O)N2[C@@H]1SC(C)(C)[C@@H]2C(=O)O		129	clinical isolate	37.5 µM
C[C@@H](O)[C@H]1C(=O)N2C(C(=O)O)=C(S[C@@H]3CN[C@H](C(=O)N(C)C)C3)[C@H](C)[C@H]12		MRSA		32 µg/mL
FC(F)(F)c1cc(-c2nnc(Sc3cc(Cl)nc(Sc4ccccc4)n3)[nH]2)cc(C(F)(F)F)c1		83254		1.6 µM
O=C(Nc1ccc(Cl)c(C(F)(F)F)c1)N1CCc2ccccc2C1		NCTC8325	24 h	30 µM
O=C(O)CN1C(=O)/C(=C/c2c3ccccc3c(-c3ccc(N(c4ccccc4)c4ccccc4)cc3)c3ccccc23)NC1=S	broth dilution	ATCC43300		> 1000 µg/mL
Clc1ccc(-c2nc3ccccc3[nH]2)c(Cl)c1	broth dilution	ATCC29213 MSSA		128 µg/mL
CC(C)Oc1c(NC(=O)c2ccc(NC(=O)[C@H](CC(N)=O)NC(=O)c3ccc(NC(=O)c4ccc(C#N)cc4)cc3)cc2)ccc(C(=O)N[C@@H]2CONC2=O)c1O		ATCC29213		> 64 µg/mL
Cc1ccc2nc(-c3ccc(Cl)cc3Cl)[nH]c2c1	broth dilution	ATCC29213 MSSA		64 µg/mL
CC(C)Oc1c(NC(=O)c2ccc(NC(=O)[C@H](CC(N)=O)NC(=O)c3ccc(NC(=O)c4ccc([N+](=O)[O-])c5cccnc45)cc3)cc2)ccc(C(=O)Nc2ccc(C(=O)O)cc2)c1O		ATCC29213		> 64 µg/mL
O=C(Nc1ccc2c(c1)OC(F)(F)O2)NC12CC3CC(CC(C3)C1)C2		NCTC8325		> 100 µM
